The nature of assay [1]: S. cerevisiae growth inhibition in permissive medium (OD615), pilot counter-assay for S. cerevisiae lifespan shortening project, permissive growth control (AID 705;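 active = growth inhibition above 25% in both replicates, a cutoff set 3 SD above the mean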). The conditions noted are these: OD615, 24 h, at 10 µM, hits give high values. The gist of the method: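 assay system = Saccharomyces cerevisiae strain carrying genetically modified DeaD replicative-lifespan system | medium = SC raffinose/galactose permissive medium | dosing = 10 µM single dose, 0.25% DMSO | schedule = 24 h compound exposure at 30 °C after 4 h pre-growth | measured by = OD at 615 nm | read-out basis = growth inhibition from lowered OD615 after 24 h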

Assay [2] in a line: S. cerevisiae growth inhibition in restrictive medium, OD615, pilot screen, restrictive growth control, yeast lifespan reduction project (AID 706;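 active = growth inhibition above a set limit, 3 SD over mean compound inhibition, in both replicates, cut at about 43% in these data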). The following applies: OD615, 48 h, at 10 µM, hits give high values. The gist of the method: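 Buffer or medium: CSMM-D glucose medium. Material: genetically modified Saccharomyces cerevisiae, DeaD replicative lifespan assay strain. Times: 48 h compound exposure at 30 °C. Measured by: optical density at 615 nm.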

Assay [3] is described as follows: doxorubicin toxicity protection in MRP-1 cells – H69AR cells, CellTiter-Glo, duplicate, MRP-1 activator project, pilot screen (AID 807;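 active = viability increase at or above a cutoff of the median across tested compounds plus 3 SD, cut at about 8.5% in these data, passing the limit was not always enough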;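 also: compound pretreatment 18-22 h then 72 h combined with doxorubicin; 0% = doxorubicin alone and 100% = vehicle without doxorubicin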). The conditions noted are these: H69AR viability with doxorubicin, CellTiter-Glo luminescence; at 10 µM; hits give high values.
A short description of assay [4]: viability of PTEN-null HCT116 cells – cell-based, HCT116 clonal line, CellTiter-Glo, pilot screen (AID 824;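 active = viability at or below 27.92% in each of two runs, the all-compound median minus 4 SD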;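 also: 0% = 20 µM Hyamine control and 100% = vehicle cell control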). The conditions noted are these: HCT116 PTEN-deleted viability, 60 h, at 10 µM, hits give low values. Background: ATP-based viability assays read luminescence as a measure of living cells.
Assay [5] can be described thus: RAM pathway blockade in budding yeast – dse1pr::URA3 reporter, 5-FOA selection, pilot screen (AID 869;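 active = inhibition over a set limit, the all-compound mean plus 3 SD, in both replicate runs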;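 also: 0% = DMSO wells with no growth and 100% = 10 µM 1-NA-PP1 with full growth; RAM network block rescues cells from 5-FOA so hits raise OD615 growth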). The following applies: S. cerevisiae dse1pr::URA3 5-FOA growth, OD615, 2 d; at 10 µM; hits give high values; strain carries analog-sensitive mutant Cbk1 kinase.
Assay [6] is described as follows: RAM signaling pathway blockade in yeast – S. cerevisiae, Pdr1DBD-CYC8 efflux-inhibited sensitized strain, primary screen (AID 1298).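 Also: 0% = DMSO untreated cells without growth and 100% = 10 µM 1-NA-PP1 full growth; higher means more yeast growth rescued from 5-FOA killing.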 The following applies: S. cerevisiae cbk1-as DSE1-URA3 strain, 5-FOA growth OD615, 2 d; at 50 µM; hits give high values.

Values without a mark were called inactive. Results filed as inconclusive are left out. Activity calls are given as the source filed them.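 The calls were made as follows, unless noted: active = RAM network inhibition above 8.4% in each of two replicates, 3 SD over the compound average; inconclusive = above 8.4% inhibition in only one replicate; inactive = 8.4% inhibition or less in each replicate.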

A word on the viability: it is a read-out of living cells in per cent, often relative to untreated cells. For orientation: inhibition means the drop in the measured response relative to a control, in per cent. For the compound `CCOC(=O)C(C(=O)Nc1cccc(C)n1)C1CCCCC1` (stereo not given), the growth inhibition was -6.76% in assay [1] and -0.005% in assay [2]. The viability increase in assay [3] was 1.76%. Besides, the viability in assay [4] was 88.1%. The inhibition in assay [5] was 3.22%. In addition, in assay [6], the RAM network inhibition is 2.72%.

For the compound `C#CCN1C(=O)C(O)(CC(=O)c2ccc3c(c2)OCCO3)c2ccccc21` (stereo not given), the results for the growth inhibition in assay [1] and in assay [2] were -19% and -18.4%, respectively. In assay [3], the viability increase is -2.81%. The viability in assay [4] was 49.2%. In addition, the inhibition in assay [5] was 0.74%. In addition, the RAM network inhibition in assay [6] was 6.75%.

On to `CCn1cc(C(=O)NCCCOC)c2cc(OC)c(OC)cc2c1=O`, for which the values for the growth inhibition in assay [1] and in assay [2] were -10.7% and 0.745%, respectively. Further, the viability increase in assay [3] was -2.42%. Further, in assay [4], the viability was 104%. Moreover, the inhibition in assay [5] was 2.5%. In addition, the RAM network inhibition in assay [6] was 3.59%.

Consider `COC(=O)c1c(C)oc2cc(Br)c(OCC(=O)C(C)(C)C)cc12`, for which the growth inhibition in assay [1] was -9.2%; in assay [2] it was -14.9%. In addition, the viability increase in assay [3] was -2.86%. The viability in assay [4] was 90.9%. The inhibition in assay [5] is 1.84%. For the same compound, in assay [6], the RAM network inhibition is 3.84%.

For the compound `COc1ccc(N2CCN(CCNC(=O)CCNS(=O)(=O)c3cccs3)CC2)cc1`, the growth inhibition in assay [1] is -5.45%; in assay [2], -5.3%. Moreover, in assay [3], the viability increase was -0.82%. Besides, the viability in assay [4] was 96.3%. For the same compound, the inhibition in assay [5] was 1.71%. Besides, in assay [6], the RAM network inhibition is 2.25%.

Regarding `CN(CCNC(=O)c1cc2c(=O)n(C)c3ccccc3c2n1C)Cc1ccccc1`, the growth inhibition is -12% in assay [1] and -7.87% in assay [2]. In addition, the viability increase in assay [3] was -8.65%. In addition, the viability in assay [4] was 41.1%. Besides, the inhibition in assay [5] was 1.83%. Also, the RAM network inhibition in assay [6] is -0.47%.

On to `Cc1c(C(=O)NCC2CCCO2)oc2ccc(S(=O)(=O)N3CCCC3)cc12` (stereo not given), for which the growth inhibition is -6.79% in assay [1] and -3.9% in assay [2]. Moreover, the viability increase in assay [3] was -2.38%. The viability in assay [4] was 91.6%. For the same compound, in assay [5], the inhibition is 2%. Moreover, the RAM network inhibition in assay [6] is 1.44%.

Take `CC(=O)N1CCN(S(=O)(=O)c2ccc(C)cc2)C1c1ccc(N(C)C)cc1` (stereo not given): the growth inhibition in assay [1] was 4.58%; in assay [2], 1.53%. Besides, the viability increase in assay [3] was -2.16%. Besides, the viability in assay [4] is 97.1%. The inhibition in assay [5] is 1.61%. The RAM network inhibition in assay [6] was 4.14%.

For `COc1cc(C(=O)N2CCN(c3cccc(C)c3C)CC2)cc(OC)c1OC`, the growth inhibition in assay [1] was 0.72%; in assay [2], 9.77%. Moreover, the viability increase in assay [3] was -5.32%. Besides, the viability in assay [4] is 20.1% (active). For the same compound, the inhibition in assay [5] is -0.125%. Moreover, the RAM network inhibition in assay [6] is 10.1%.

Regarding `CCN1CCN(CCNC(=O)C2CCCN(Cc3nc(-c4cccc(Cl)c4)oc3C)C2)CC1` (stereo not given), the figures for the growth inhibition in assay [1] and in assay [2] were -9.33% and -13.1%, respectively. In assay [3], the viability increase was -6.96%. For the same compound, the viability in assay [4] was 35%. The inhibition in assay [5] is -1.05%. Further, the RAM network inhibition in assay [6] is 0.71%.

For the compound `CN(CC1CCCO1)S(=O)(=O)c1ccc(C(=O)Nc2nc3cc4c(cc3s2)OCO4)cc1` (stereo not given), the values for the growth inhibition in assay [1] and in assay [2] were -9.44% and -15.3%, respectively. The viability increase in assay [3] was -4.33%. The viability in assay [4] is 35.8%. Besides, the inhibition in assay [5] is 2.66%. Moreover, in assay [6], the RAM network inhibition was 4.04%.

Turning to `CCOCCCNC(=O)C(c1ccc(Cl)cc1)N1CCC2(CC1)OCCO2` (stereo not given), the growth inhibition in assay [1] was -11.4%; in assay [2], -20.9%. Besides, in assay [3], the viability increase is -1.08%. In addition, the viability in assay [4] is 98%. In addition, the inhibition in assay [5] is 1.17%. Moreover, the RAM network inhibition in assay [6] is 1.59%.

As to `CC1=C(C(=O)N2CCOCC2)C(c2cc(C)cs2)NC(=O)N1` (stereo not given), the growth inhibition in assay [1] was -9.44%; in assay [2] it was 2.88%. The viability increase in assay [3] was -0.83%. Besides, in assay [4], the viability was 101%. For the same compound, the inhibition in assay [5] is 2.48%. The RAM network inhibition in assay [6] is 3.08%.

Consider `CCC(=O)Nc1sc2c(c1C#N)CC(C)(C)NC2(C)C`, for which the growth inhibition is -7.39% in assay [1] and -4.29% in assay [2]. For the same compound, in assay [3], the viability increase is 0.09%. For the same compound, the viability in assay [4] is 100%. The inhibition in assay [5] was 1.89%. The RAM network inhibition in assay [6] was 0.46%.

Regarding `CC1=CCC(C(=O)O)C(C(=O)O)C1` (stereo not given), the growth inhibition is -2.08% in assay [1] and -10.3% in assay [2]. Moreover, the viability increase in assay [3] is -2.04%. Moreover, the viability in assay [4] is 95.7%. Also, the inhibition in assay [5] is 1.69%. For the same compound, the RAM network inhibition in assay [6] was 1.34%.

For `CCC(C)(C(=O)NC1CCCC1)N(C(=O)CNC(C)=O)c1ccccc1` (stereo not given), the growth inhibition is -11.6% in assay [1] and -1.64% in assay [2]. In assay [3], the viability increase was -1.96%. In addition, the viability in assay [4] was 98.3%. In addition, the inhibition in assay [5] is 3.23%. In addition, the RAM network inhibition in assay [6] is 3.45%.

As for `O=C(c1ccco1)N1CCCC(c2nc(-c3ccc(S(=O)(=O)NCc4ccccc4)cc3)no2)C1` (stereo not given), the growth inhibition in assay [1] was -8.47%; in assay [2], -27.3%. Besides, the viability increase in assay [3] was -2.74%. Also, in assay [4], the viability is 47.4%. Also, the inhibition in assay [5] was 1.58%. Also, in assay [6], the RAM network inhibition is 3.3%.

`O/N=C1\CCCc2oc3c(c21)CCCC3`: the results for the growth inhibition in assay [1] and in assay [2] were -7.12% and -2.73%, respectively. Besides, in assay [3], the viability increase was -1.84%. Also, in assay [4], the viability is 97.5%. Besides, the inhibition in assay [5] is 2.48%. In addition, the RAM network inhibition in assay [6] was 1.89%.

Take `O=C(C1CC1)N1CCc2cc(Br)cc(S(=O)(=O)N3CCCCCC3)c21`: the growth inhibition is -4% in assay [1] and -6.99% in assay [2]. The viability increase in assay [3] is -3.17%. In addition, in assay [4], the viability was 82.1%. Besides, the inhibition in assay [5] is 1.66%. In addition, the RAM network inhibition in assay [6] was 5.99%.

`O=C(NCC1CCCO1)C1CCCCN1S(=O)(=O)c1ccc(F)cc1` (stereo not given): the results for the growth inhibition in assay [1] and in assay [2] were -2.19% and -9.73%, respectively. Moreover, the viability increase in assay [3] was -2.13%. The viability in assay [4] was 102%. Besides, in assay [5], the inhibition was 0.075%. Further, in assay [6], the RAM network inhibition is 1.44%.

Source of the values: PubChem BioAssay.
